Assays:
[1] = Plasma concentration in Sprague-Dawley rat at 10 mg/kg, po after 60 mins; format: ADME, organism-based; set-up: dose 10 mg/kg, route oral
[2] = Plasma concentration in Sprague-Dawley rat at 10 mg/kg, po after 360 mins; format: ADME, organism-based; set-up: dose 10 mg/kg, route oral
[3] = AUC (8 hrs) in Sprague-Dawley rat at 1 mg/kg, iv; format: ADME, organism-based; set-up: time < 8 hr, dose 1 mg/kg, route intravenous; details: plasma
[4] = AUC (8 hrs) in Sprague-Dawley rat at 10 mg/kg, po; format: ADME, organism-based; set-up: time < 8 hr, dose 10 mg/kg, route oral; details: plasma
[5] = Cmax in Sprague-Dawley rat at 1 mg/kg, iv; format: ADME, organism-based; set-up: dose 1 mg/kg, route intravenous; details: in vivo
[6] = Cmax in Sprague-Dawley rat at 10 mg/kg, po; format: ADME, organism-based; set-up: dose 10 mg/kg, route oral; details: in vivo
[7] = Half life in Sprague-Dawley rat at 1 mg/kg, iv; format: ADME, organism-based; set-up: dose 1 mg/kg, route intravenous; details: in vivo
[8] = Volume of distribution at steady state in Sprague-Dawley rat at 1 mg/kg, iv; format: ADME, organism-based; set-up: dose 1 mg/kg, route intravenous; details: in vivo, read-out: Vdss
[9] = Clearance in Sprague-Dawley rat at 1 mg/kg, iv; format: ADME, organism-based; set-up: dose 1 mg/kg, route intravenous; details: in vivo
[10] = AUC (0 to infinity) in Beagle dog at 1 mg/kg, iv; format: ADME, organism-based, Canis lupus familiaris; set-up: dose 1 mg/kg, route intravenous, time infinity; details: plasma
[11] = AUC (0 to infinity) in Beagle […] at 10 mg/kg, po; format: ADME, organism-based, Canis lupus familiaris; set-up: time infinity, dose 10 mg/kg, route oral; details: plasma
[12] = Clearance in Beagle dog at 1 mg/kg, iv; format: ADME, organism-based, Canis lupus familiaris; set-up: dose 1 mg/kg, route intravenous; details: in vivo
[13] = Volume of distribution at steady state in Beagle dog at 1 mg/kg, iv; format: ADME, organism-based, Canis lupus familiaris; set-up: dose 1 mg/kg, route intravenous; details: in vivo, read-out: Vdss
[14] = Plasma concentration in Beagle dog at 1 mg/kg, iv after 0.08 hrs; format: ADME, organism-based, Canis lupus familiaris; set-up: dose 1 mg/kg, route intravenous
[15] = Plasma concentration in Beagle dog at 1 mg/kg, iv after 0.25 hrs; format: ADME, organism-based, Canis lupus familiaris; set-up: dose 1 mg/kg, route intravenous
[16] = Plasma concentration in Beagle dog at 1 mg/kg, iv after 0.5 hrs; format: ADME, organism-based, Canis lupus familiaris; set-up: dose 1 mg/kg, route intravenous
[17] = Plasma concentration in Beagle dog at 1 mg/kg, iv after 2 hrs; format: ADME, organism-based, Canis lupus familiaris; set-up: dose 1 mg/kg, route intravenous
[18] = Plasma concentration in Beagle dog at 1 mg/kg, iv after 4 hrs; format: ADME, organism-based, Canis lupus familiaris; set-up: dose 1 mg/kg, route intravenous
[19] = Plasma concentration in Beagle dog at 1 mg/kg, iv after 8 hrs; format: ADME, organism-based, Canis lupus familiaris; set-up: dose 1 mg/kg, route intravenous
[20] = Plasma concentration in Beagle dog at 1 mg/kg, iv after 24 hrs; format: ADME, organism-based, Canis lupus familiaris; set-up: dose 1 mg/kg, route intravenous
[21] = Plasma concentration in Beagle dog at 10 mg/kg, po after 1 hrs; format: ADME, organism-based, Canis lupus familiaris; set-up: dose 10 mg/kg, route oral
[22] = Plasma concentration in Beagle dog at 10 mg/kg, po after 2 hrs; format: ADME, organism-based, Canis lupus familiaris; set-up: dose 10 mg/kg, route oral
[23] = Plasma concentration in Beagle dog at 10 mg/kg, po after 4 hrs; format: ADME, organism-based, Canis lupus familiaris; set-up: dose 10 mg/kg, route oral
[24] = Plasma concentration in Beagle dog at 10 mg/kg, po after 8 hrs; format: ADME, organism-based, Canis lupus familiaris; set-up: dose 10 mg/kg, route oral
Rattus norvegicus [25] = assay: Anabolic effect in castrated rat levator ani muscle assessed as reversal of ORX-induced atrophy at 1 mg/kg/day sc using osmotic pump after 14 days; format: functional; details: route subcutaneous
Summary of the method: (§1)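 Orchiectomized male rats received compound by subcutaneous osmotic pump for 14 days at 0.1-3 (mg/kg)/day. […] Levator ani and ventral prostate were weighed after 2 weeks and compared with sham-operated vehicle-treated controls, expressed as reversal of ORX-induced atrophy.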

Rattus norvegicus [26] = assay: Androgenic effect in castrated rat prostate assessed as reversal at 0.3 to 3 mg/kg/day sc using osmotic pump after 14 days; format: functional, Prostate gland; details: route subcutaneous; summary of the method: as §1
Androgen receptor = molecular target: T1, Androgen receptor (Mus musculus, UniProt P19091); assay: Agonist activity at androgen receptor in mouse NIH3T3 cells transiently transfected with beta-galactosidase reporter gene assessed as cellular transformation by R-SAT assay
T1 sequence (P19091 whole entry): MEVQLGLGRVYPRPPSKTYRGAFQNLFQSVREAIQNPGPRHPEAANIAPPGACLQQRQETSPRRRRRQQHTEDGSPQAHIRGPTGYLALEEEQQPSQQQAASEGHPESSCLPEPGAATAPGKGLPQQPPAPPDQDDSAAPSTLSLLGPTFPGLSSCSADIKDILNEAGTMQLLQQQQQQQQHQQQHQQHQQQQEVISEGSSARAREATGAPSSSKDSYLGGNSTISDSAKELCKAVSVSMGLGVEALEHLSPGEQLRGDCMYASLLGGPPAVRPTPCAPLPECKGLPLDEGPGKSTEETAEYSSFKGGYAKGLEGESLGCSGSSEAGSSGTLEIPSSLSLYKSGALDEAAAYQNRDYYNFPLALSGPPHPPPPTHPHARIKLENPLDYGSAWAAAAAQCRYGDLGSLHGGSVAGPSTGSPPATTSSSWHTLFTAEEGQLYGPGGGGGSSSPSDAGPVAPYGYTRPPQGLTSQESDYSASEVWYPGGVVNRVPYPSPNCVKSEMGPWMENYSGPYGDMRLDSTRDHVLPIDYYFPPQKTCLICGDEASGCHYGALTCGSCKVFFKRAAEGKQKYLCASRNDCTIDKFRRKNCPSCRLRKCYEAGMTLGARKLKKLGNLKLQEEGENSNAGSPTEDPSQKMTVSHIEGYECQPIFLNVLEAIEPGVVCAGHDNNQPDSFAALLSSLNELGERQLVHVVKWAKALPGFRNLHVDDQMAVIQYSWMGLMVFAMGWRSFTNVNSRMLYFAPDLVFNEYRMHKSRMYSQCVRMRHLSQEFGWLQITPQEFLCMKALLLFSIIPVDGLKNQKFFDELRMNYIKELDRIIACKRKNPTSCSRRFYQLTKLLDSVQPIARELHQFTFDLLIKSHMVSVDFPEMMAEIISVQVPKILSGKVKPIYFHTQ

[27] = Agonist activity at androgen receptor LBD T877A mutant in mouse NIH3T3 cells transiently transfected with beta-galactosidase reporter gene assessed as cellular transformation by R-SAT assay; format: functional, cell-based
Summary of the method: (§2)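 AR expression vector transiently co-transfected (Polyfect) with β-galactosidase and coactivators SRC1, DRIP205 and GRIP1 into NIH-3T3 fibroblasts at 60-70% confluency. ONPG substrate added, absorbance read at 420 nm. EC50 from a hyperbolic fit. Mean ± SEM of three or more independent experiments.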

[28] = Agonist activity at androgen receptor LBD T877A mutant in mouse NIH3T3 cells transiently transfected with beta-galactosidase reporter gene assessed as cellular transformation by R-SAT assay relative to dihydrotestosterone; format: functional; summary of the method: as §2
Liver microsomes [29] = assay: Metabolic stability in human liver microsomes assessed as intrinsic clearance; format: ADME, Microsome
Liver microsomes [30] = assay: Metabolic stability in rat liver microsomes assessed as intrinsic clearance; format: ADME, Microsome
[31] = Plasma concentration in Sprague-Dawley rat at 1 mg/kg, iv after 1 min; format: ADME, organism-based; set-up: dose 1 mg/kg, route intravenous
[32] = Plasma concentration in Sprague-Dawley rat at 1 mg/kg, iv after 60 mins; format: ADME, organism-based; set-up: dose 1 mg/kg, route intravenous
[33] = Plasma concentration in Sprague-Dawley rat at 1 mg/kg, iv after 120 mins; format: ADME, organism-based; set-up: dose 1 mg/kg, route intravenous
[34] = Plasma concentration in Sprague-Dawley rat at 1 mg/kg, iv after 360 mins; format: ADME, organism-based; set-up: dose 1 mg/kg, route intravenous
[35] = Oral bioavailability in rat; format: ADME, organism-based; details: in vivo
[36] = Oral bioavailability in dog; format: ADME, organism-based, Canis lupus familiaris; details: in vivo
[37] = Plasma concentration in Sprague-Dawley rat at 1 mg/kg, iv after 240 mins; format: ADME, organism-based; set-up: dose 1 mg/kg, route intravenous
[38] = Plasma concentration in Sprague-Dawley rat at 10 mg/kg, po after 240 mins; format: ADME, organism-based; set-up: dose 10 mg/kg, route oral
[39] = Cmax in Beagle dog at 1 mg/kg, iv; format: ADME, organism-based, Canis lupus familiaris; set-up: dose 1 mg/kg, route intravenous; details: in vivo
[40] = Cmax in Beagle dog at 10 mg/kg, po; format: ADME, organism-based, Canis lupus familiaris; set-up: dose 10 mg/kg, route oral; details: in vivo

Compound: Cc1c(N2[C@@H]3CC[C@H]2C[C@@](C)(O)C3)ccc(C#N)c1Cl
- concentration at 1 h [1]: 263 ng/mL
- concentration at 6 h [2]: 350 ng/mL
- AUC at 8 h [3]: 631 ng·h/mL
- AUC at 8 h [4]: 2370 ng·h/mL
- Cmax [5]: 882 ng/mL
- Cmax [6]: 421 ng/mL
- half-life [7]: 148 min
- Vd [8]: 3.91 L/kg
- clearance [9]: 24.4 mL/min/kg
- AUC(0-inf) [10]: 394 ng·h/mL
- AUC(0-inf) [11]: 2210 ng·h/mL
- clearance [12]: 42 mL/min/kg
- Vd [13]: 6.1 L/kg
- concentration at 0.08 h [14]: 357 ng/mL
- concentration at 0.25 h [15]: 231 ng/mL
- concentration at 0.5 h [16]: 190 ng/mL
- concentration at 2 h [17]: 49.5 ng/mL
- concentration at 4 h [18]: 18.5 ng/mL
- concentration at 8 h [19]: 5.5 ng/mL
- concentration at 24 h [20]: 0.3 ng/mL
- concentration at 1 h [21]: 408 ng/mL
- concentration at 2 h [22]: 270 ng/mL
- concentration at 4 h [23]: 159 ng/mL
- concentration at 8 h [24]: 60.6 ng/mL
- Activity (Rattus norvegicus [25]): 67%
- Activity (Rattus norvegicus [26]): 21%
- EC50 (Androgen receptor): 1 nM
- EC50 [27]: 0.398 nM
- Efficacy [28]: 37%
- CL (Liver microsomes [29]): 28 uL/ml.millig
- CL (Liver microsomes [30]): 72 uL/ml.millig
- concentration at 1 min [31]: 824 ng/mL
- concentration at 1 h [32]: 137 ng/mL
- concentration at 2 h [33]: 74.3 ng/mL
- concentration at 6 h [34]: 23.5 ng/mL
- bioavailability [35]: 38%
- bioavailability [36]: 56%
- concentration at 4 h [37]: 45.4 ng/mL
- concentration at 4 h [38]: 353 ng/mL
- Cmax [39]: 357 ng/mL
- Cmax [40]: 835 ng/mL

Source: ChEMBL document CHEMBL1156129, “Synthesis, structure-activity relationships, and characterization of novel nonsteroidal and selective androgen receptor modulators” (J Med Chem, 2009)
